From PubChem BioAssay
Shown are actives, neighbours in structure and some others; about 5.8% of the full set was active somewhere.
Tcruzi prolif = blocks T. cruzi growth in NIH3T3 culture. T. cruzi beta-gal in NIH3T3, GalScreen luminescence, 90 h. inhibition, % at 8.34 µM. 77,000 tested, 5.9% active;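 active = mean inhibition above about 93%, with at least 55% of replicates each passing it, limit read from the data, passing the limit was not always enough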
IDH1 mut inh = inhibitors of human IDH1 R132H. inhibition, % at 10 µM. 70,000 tested, 0.18% active. O75874. IDH1 R132H reductase, diaphorase/resazurin fluorescence, 60 min; in the data active = inhibition above about 34%
KDM4C inh = inhibitors of human demethylase GASC-1 KDM4C | Q9H3R0 | GST-KDM4C 2-372, H3K9me3 peptide, LANCE TR-FRET | inhibition, % at 12.5 µM | 96,000 tested, 0.15% active;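 active = mean replicate inhibition above about 25%, with at least 55% of replicates also reaching it, limit read from the data, passing the limit was not always enough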
Target sequence (Q9H3R0 2-372 limits assumed): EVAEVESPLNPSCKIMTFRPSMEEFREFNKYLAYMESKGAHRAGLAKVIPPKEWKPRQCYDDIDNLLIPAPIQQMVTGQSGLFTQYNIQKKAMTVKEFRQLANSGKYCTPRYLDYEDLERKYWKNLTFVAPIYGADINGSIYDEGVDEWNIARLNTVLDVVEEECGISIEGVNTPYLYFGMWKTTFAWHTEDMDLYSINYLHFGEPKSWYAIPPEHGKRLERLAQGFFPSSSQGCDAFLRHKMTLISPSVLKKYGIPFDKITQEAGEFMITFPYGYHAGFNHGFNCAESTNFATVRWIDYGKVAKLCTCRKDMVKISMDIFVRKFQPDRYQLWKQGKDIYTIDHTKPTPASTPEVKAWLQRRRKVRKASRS
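Material: GST-tagged GASC-1 (JMJD2C) catalytic fragment, aa 2-372 / Quantity: enzyme final amount 10 nM / Medium: HEPES buffer, pH 7.5, plus ascorbate / Doses: one test concentration per compound / Incubation: 30 min reaction, 60 min detection, RT / Measured by: LANCE TR-FRET / Read-out: inhibition from TR-FRET ratio decrease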
Pf Dd2 inh = P. falciparum Dd2 growth inhibition. SYBR Green, 72 h; active compounds read low. activity change, % at 10 µM. 94,000 tested, 2.3% active. AID 1159554; in the data active = activity change below about -80%
Large screens that a line does not name were inactive; ! = repeats disagree.

COc1ccc2c3c([nH]c2c1)[C@H](CO)N(Cc1ccccn1)CC31CCN(Cc2cccc(F)c2)CC1	none (no result: Tcruzi prolif, IDH1 mut inh)
C[C@@H]1CCCCO[C@@H](CN(C)S(=O)(=O)c2cn(C)cn2)[C@H](C)CN([C@H](C)CO)C(=O)c2cc(NC(=O)Nc3ccc(C(F)(F)F)cc3)ccc2O1	Pf Dd2 inh -88
CC(NS(=O)(=O)c1ccc(Br)cc1)C(=O)Nc1cccc(F)c1 (stereo not given)	none (no result: Tcruzi prolif, KDM4C inh, Pf Dd2 inh)
C[C@@H]1CCCCO[C@H](CN(C)CC2CC2)[C@H](C)CN([C@@H](C)CO)C(=O)c2cc(NC(=O)Nc3ccc(C(F)(F)F)cc3)ccc2O1	Pf Dd2 inh -80 (no result: IDH1 mut inh)
COc1ccccc1S(=O)(=O)N(C)C[C@@H]1Oc2cc(C#CCC(C)C)ccc2S(=O)(=O)N([C@H](C)CO)C[C@@H]1C	Pf Dd2 inh -85!
C[C@@H]1CN([C@H](C)CO)C(=O)c2cccc(NC(=O)Nc3ccc(C(F)(F)F)cc3)c2O[C@@H]1CN(C)Cc1ccc(C(=O)Nc2ccccc2N)cc1	Pf Dd2 inh -90 (no result: Tcruzi prolif, IDH1 mut inh)
CO[C@@H](CN(C)C(=O)Nc1ccc(Cl)cc1)[C@H](C)CN(Cc1ccccc1Cl)[C@@H](C)CO	none
Cc1ccc(S(=O)(=O)N(C)C[C@H]2OCCCC[C@@H](C)Oc3ccc(NC(=O)c4ccccc4)cc3C(=O)N([C@@H](C)CO)C[C@@H]2C)cc1	Pf Dd2 inh inconclusive (no result: IDH1 mut inh)
C[C@@H]1CCCCO[C@H](CN(C)C(=O)Nc2cccc3ccccc23)[C@@H](C)CN([C@@H](C)CO)C(=O)c2cc(NC(=O)C3CCCCC3)ccc2O1	Pf Dd2 inh -85 (no result: IDH1 mut inh)
C[C@@H]1CCCCO[C@@H](CN(C)C(=O)Nc2ccc3c(c2)OCO3)[C@@H](C)CN([C@@H](C)CO)C(=O)c2cc(NC(=O)Nc3ccc(C(F)(F)F)cc3)ccc2O1	Pf Dd2 inh -92 (no result: Tcruzi prolif)
O=C(C[C@@H]1CC[C@H]2[C@@H](COC[C@H](O)CN2C(=O)Nc2ccc(Cl)c(Cl)c2)O1)NCc1ccccc1	none (no result: IDH1 mut inh)
Fc1ccc(-c2ccc(C3[C@@H]4CN(Cc5ccccc5)C[C@H]3N4)cc2)cc1 (stereo not given in full)	KDM4C inh 41!, Pf Dd2 inh -82! (no result: Tcruzi prolif, IDH1 mut inh)
Cc1cccc(NC(=O)C(C)NS(=O)(=O)c2ccccc2)c1 (stereo not given)	none (no result: Tcruzi prolif, KDM4C inh, Pf Dd2 inh)
COc1ccc(C#Cc2ccc3c(c2)[C@H]2[C@H](CCN2C(=O)C2CCC2)[C@@H](CO)N3)cc1	Pf Dd2 inh -86 (no result: Tcruzi prolif, IDH1 mut inh)
CC(NS(=O)(=O)c1ccccc1)C(=O)Nc1ccccc1C(F)(F)F (stereo not given)	none (no result: Tcruzi prolif, KDM4C inh, Pf Dd2 inh)
CCc1ccc(-n2nc3cc(C)c(NC(=O)COc4ccccc4[N+](=O)[O-])cc3n2)cc1	none (no result: Tcruzi prolif, KDM4C inh, Pf Dd2 inh)
N#C[C@H]1[C@H](c2ccc(C3=CCCCC3)cc2)[C@H](CO)N1C(=O)NC1CCCC1	none (no result: Tcruzi prolif, IDH1 mut inh)
COc1ccc(NC(=O)Nc2ccc3c(c2)C(=O)N([C@@H](C)CO)C[C@H](C)[C@H](CN(C)C(=O)Nc2ccc4c(c2)OCO4)OCCCC[C@@H](C)O3)cc1	Pf Dd2 inh -82 (no result: IDH1 mut inh)
COc1cccc(CN2CC3(CCN(Cc4ccccn4)CC3)c3c([nH]c4cc(OC)ccc34)[C@@H]2CO)c1	Pf Dd2 inh -89 (no result: Tcruzi prolif, IDH1 mut inh)
C[C@@H]1CN([C@@H](C)CO)C(=O)c2cccc(NC(=O)Nc3ccc(C(F)(F)F)cc3)c2O[C@@H]1CN(C)Cc1ccc(C(=O)Nc2ccccc2N)cc1	Pf Dd2 inh -91 (no result: Tcruzi prolif, IDH1 mut inh)
CCOC(=O)c1c(NC(=O)Cn2cnc3sc(C)c(C)c3c2=O)sc(C)c1C	none (no result: Tcruzi prolif, KDM4C inh, Pf Dd2 inh)
Cc1cc(OCC(=O)NCc2ccccn2)c(C)cc1Br	none (no result: Tcruzi prolif, KDM4C inh, Pf Dd2 inh)
Cc1ccc(-c2ccc([C@@H]3[C@@H]4CN(Cc5ccccc5F)C[C@H]3N4)cc2)cc1	Pf Dd2 inh -87 (no result: Tcruzi prolif, IDH1 mut inh)
COc1ccc(-c2ccc(C3[C@H]4CNC[C@@H]3N4C(=O)Nc3ccc(C(F)(F)F)cc3)cc2)cc1 (stereo not given in full)	Pf Dd2 inh -84! (no result: Tcruzi prolif, IDH1 mut inh)
C/C=C/c1ccc2c(c1)O[C@@H](CN(C)Cc1ccc(F)cc1)[C@@H](C)CN([C@@H](C)CO)S2(=O)=O	none
Cc1noc(C)c1S(=O)(=O)N(C)C[C@H]1OCCCC[C@@H](C)Oc2ccc(NC(=O)Nc3ccc(C(F)(F)F)cc3)cc2C(=O)N([C@@H](C)CO)C[C@H]1C	Tcruzi prolif 97 (no result: IDH1 mut inh)
O=c1[nH]c(=S)c2c(n1N1CCOCC1)CCC2	none (no result: Tcruzi prolif, KDM4C inh, Pf Dd2 inh)
COc1cc(OC)c(NC(=O)CN(C)S(=O)(=O)c2cc(Cl)ccc2Cl)cc1Cl	none (no result: Tcruzi prolif, KDM4C inh, Pf Dd2 inh)
C[C@@H]1CN([C@H](C)CO)C(=O)c2cc(NC(=O)Nc3ccc(F)cc3)ccc2O[C@@H](C)CCCCO[C@@H]1CN(C)S(=O)(=O)c1cccs1	Pf Dd2 inh -84 (no result: IDH1 mut inh)
COc1ccccc1-c1cnc2c(c1)C(=O)N([C@H](C)CO)C[C@@H](C)[C@H](CN(C)Cc1cccc(F)c1)O2	none
O=S(=O)(Nc1nccs1)c1ccc(NS(=O)(=O)c2cc(Cl)ccc2Cl)cc1	IDH1 mut inh 39 (no result: Tcruzi prolif, KDM4C inh, Pf Dd2 inh)
C[C@@H]1CN([C@@H](C)CO)C(=O)c2cc(NC(=O)Nc3cccc4ccccc34)ccc2O[C@@H](C)CCCCO[C@@H]1CN(C)S(=O)(=O)c1cccs1	Pf Dd2 inh -90
Cc1ccc(S(=O)(=O)Nc2ccc3c(c2)C(=O)N([C@H](C)CO)C[C@@H](C)[C@@H](CN(C)S(=O)(=O)c2ccc(C)cc2)OCCCC[C@@H](C)O3)cc1	none (no result: IDH1 mut inh)
O=C(O)CCC1OC(=O)C(=O)C1c1ccccc1 (stereo not given)	none (no result: Tcruzi prolif, KDM4C inh, Pf Dd2 inh)
O=C(O)c1cc(N(Cc2ccccc2O)Cc2cc(O)ccc2O)ccc1O	IDH1 mut inh 41 (no result: Tcruzi prolif, KDM4C inh, Pf Dd2 inh)
CC(NS(=O)(=O)c1ccc(Cl)cc1)C(=O)Nc1cccc2ccccc12 (stereo not given)	none (no result: Tcruzi prolif, KDM4C inh, Pf Dd2 inh)
COc1cccc(-c2ccc3c(c2)O[C@H](CN(C)Cc2cncnc2)[C@@H](C)CN([C@@H](C)CO)S3(=O)=O)c1	none
COc1ccc(S(=O)(=O)N2CCC3(CC2)CN(Cc2ccncc2)[C@@H](CO)c2[nH]c4cc(OC)ccc4c23)cc1	Pf Dd2 inh -87 (no result: Tcruzi prolif, IDH1 mut inh)
C[C@@H]1CCCCO[C@@H](CN(C)C(=O)Nc2ccc(C(F)(F)F)cc2)[C@@H](C)CN([C@H](C)CO)C(=O)c2cc(NC(=O)Nc3ccc(F)cc3)ccc2O1	none (no result: Tcruzi prolif)
O=C(C[C@@H]1CC[C@H]2[C@@H](COC[C@H](O)CN2C(=O)Nc2ccc(Cl)c(Cl)c2)O1)NCc1ccc(Cl)cc1	none (no result: IDH1 mut inh)
C[C@@H]1CN([C@@H](C)CO)C(=O)c2c(c3ccccc3n2C)-c2ccccc2CO[C@@H]1CN(C)Cc1ccc(Oc2ccccc2)cc1	Pf Dd2 inh -87 (no result: Tcruzi prolif, IDH1 mut inh)
Cc1sc2ncnc(Nc3cccc(C(=O)O)c3)c2c1C	none (no result: Tcruzi prolif, KDM4C inh, Pf Dd2 inh)
